Results collected from several papers.
Each line is one published result; the experiments were not run side by side.
Sample: PAMPA

Cc1c(S(=O)(=O)N2CCc3[nH]ncc3C2)cc(C(=O)NCc2cccnc2N2CCCC2)n1C — Papp: 14.4 ×10⁻⁶ cm/s
C=C(CC(=O)OCOC(=O)C(C)(C)C)C(=O)O — Papp (10 µM, 4 h, pH 7.4): < 1 ×10⁻⁶ cm/s
CCCCC(CC)COC(=O)c1ccc(O)cc1 (stereo not drawn) — Papp (5 µM, pH 7.4): 1.49 ×10⁻⁶ cm/s
Cc1c(S(=O)(=O)N2CCc3c(cnn3C)C2)cc(C(=O)NCc2cccnc2N2CCCC2)n1C — Papp: 25 ×10⁻⁶ cm/s
CCCCCCCCOC(=O)c1ccc(O)cc1 — Papp (5 µM, pH 7.4): 0.73 ×10⁻⁶ cm/s
C=C(CC(=O)OC)C(=O)OCOC(=O)OC(C)C — Papp (10 µM, 4 h, pH 7.4): > 10 ×10⁻⁶ cm/s
Cc1c(S(=O)(=O)N2CCn3nccc3C2)cc(C(=O)NCc2cccnc2N2CCCC2)n1C — Papp: 27.9 ×10⁻⁶ cm/s
O=C(OCc1ccccc1)c1ccc(O)cc1 — Papp (5 µM, pH 7.4): 3.79 ×10⁻⁶ cm/s
Cc1c(S(=O)(=O)N2CCc3n[nH]cc3C2)cc(C(=O)NCc2c(F)ccc3cnn(C)c23)n1C — Papp: 11 ×10⁻⁶ cm/s
C=C(CC(=O)OCOC(=O)OC(C)C)C(=O)OC — Papp (10 µM, 4 h, pH 7.4): > 10 ×10⁻⁶ cm/s
Cc1[nH]c(C)c(S(=O)(=O)Nc2ccc(C(F)(F)F)c(Cl)c2)c1C(=O)N(C)C — Papp: 11 ×10⁻⁶ cm/s
C=C(CC(=O)OC)C(=O)OCc1oc(=O)oc1C — Papp (10 µM, 4 h): ~15 ×10⁻⁶ cm/s
Cc1c(S(=O)(=O)N2CCn3cncc3C2)cc(C(=O)NCc2c(F)ccnc2N2CCCC2)n1C — Papp: 19.1 ×10⁻⁶ cm/s
Cc1[nH]c(C)c(S(=O)(=O)Nc2ccc(C(F)(F)F)c(Cl)c2)c1C(=O)N1CCC(F)(F)C1 — Papp: 7.3 ×10⁻⁶ cm/s
CC(C)(C)OC(=O)c1ccc(O)cc1 — Papp (5 µM, pH 7.4): 4.04 ×10⁻⁶ cm/s
